The values that follow come from ChEMBL document CHEMBL4364265, “Oridonin derivatives as potential anticancer drug candidates triggering apoptosis through mitochondrial pathway in the liver cancer cells” (Eur J Med Chem, 2019).

The subject of assay [1] is HepG2. The experiment in a line: Induction of cell cycle arrest in human HepG2 cells assessed as accumulation at G1 phase at 0.25 uM incubated for 24 hrs by PI staining based flow cytometric analysis (reference value: 37.06%). In kind it is functional. (Flow cytometry measures light scatter and fluorescence of single cells or particles in a stream.)
Assay [2] concerns PLC-PRF-5. Description: Induction of mitochondrial membrane potential loss in human PLC/PRF/5 cell incubated for 24 hrs by JC1 staining based fluorescence microscopic method. In kind it is functional. In outline: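 Cells seeded in 12-well plates, cultured 12 h, treated 24 h (0, 0.25, 0.5, 1 µM). After a PBS wash, stained with JC-1 in medium for 20 min at 37 °C and washed three times. Red aggregate and green monomer fluorescence were imaged by fluorescence microscopy; the red/green ratio was taken; three independent experiments.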

In assay [3] the test system is PLC-PRF-5. Description: Induction of cell cycle arrest in human PLC/PRF/5 cells assessed as accumulation at G1 phase at 0.5 uM incubated for 24 hrs by PI staining based flow cytometric analysis (reference value: 34.78%). Format: functional.
The test system of assay [4] is HepG2. The experiment in a line: Induction of apoptosis in human HepG2 cells assessed as live cells at 1 uM incubated for 24 hrs by annexin V staining based cell counting method (reference value: 87.35%). In kind it is functional.
Assay [5] deals with PLC-PRF-5. The experiment in a line: Antiproliferative activity against human PLC/PRF/5 cells incubated for 72 hrs by CCK8 cells. In kind it is functional, cell-based. Particulars: PLC-PRF-5, 72 h.
Assay [6] relates to L02. The experiment in a line: Cytotoxicity against human LO2 cells incubated for 72 hrs by CCK8 cells. In kind it is cell-based. Particulars: L02, 72 h. A digest of the protocol: (§1)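 CCK-8 proliferation assay. 10,000 cells per well were preincubated 24 h at 37 °C with 5% CO2, then given compound dissolved in DMSO and incubated 72 h. CCK-8 was added for 4 h and absorbance read at 450 nm. IC50 was taken from dose-response curves as mean ± SEM of at least three independent experiments, with paclitaxel as positive control. HepG2 and L-O2 were grown in DMEM/10% FBS; A549 and RPMI-8226 in RPMI 1640/10% FBS.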

Assay [7] deals with HepG2. The experiment in a line: Induction of apoptosis in human HepG2 cells assessed as increase in cytochrome c protein expression level at 0.25 to 1.25 uM incubated for 24 hrs by Western blot analysis. Format: functional, cell-based. In outline:
(§2)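 Cells were treated 24 h in DMEM with 0, 0.25, 0.5, 1.0 or 1.25 µM compound. Adherent and floating cells were lysed in RIPA on ice and protein measured by BCA. Equal protein was run on 7.5–12.5% SDS-PAGE and transferred to PVDF. Membranes were blocked in 5% milk/PBST, incubated with primary antibody overnight at 4 °C, and detected by ECL.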
For orientation: Immunoblotting shows a protein as a band on a membrane.

Assay [8] deals with PLC-PRF-5. The experiment in a line: Induction of apoptosis in human PLC/PRF/5 cells assessed as upregulation of cleaved PARP protein expression level incubated for 24 hrs by Western blot analysis. Format: functional, cell-based. A digest of the protocol:
as §2

Assay [9] relates to PLC-PRF-5. The experiment in a line: Induction of apoptosis in human PLC/PRF/5 cells assessed as late apoptotic cells at 0.5 uM incubated for 24 hrs by annexin V staining based cell counting method (reference value: 4.81%). Format: functional.
Assay [10] has as its system RPMI-8226. The experiment in a line: Antiproliferative activity against human RPMI8226 cells incubated for 72 hrs by CCK8 cells. Format: functional, cell-based. Particulars: RPMI-8226, 72 h. A digest of the protocol:
as §1

Assay [11] has as its system PLC-PRF-5. Description: Induction of ROS generation in human PLC/PRF/5 cells at 1 uM by DCFH-DA staining-based flow cytometric analysis relative to control. Format: functional. A digest of the protocol:
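Cells were treated with 0, 0.25, 0.5 or 1 µM compound, stained with 10 µM DCFH-DA for 20 min at 37 °C, washed three times, resuspended in PBS and read by flow cytometry. Data are mean ± SD of three independent experiments.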

Assay [12] has as its system PLC-PRF-5. Description: Induction of apoptosis in human PLC/PRF/5 cells assessed as early apoptotic cells at 0.5 uM incubated for 24 hrs by annexin V staining based cell counting method (reference value: 5.65%). In kind it is functional.
In assay [13] the test system is HepG2. Description: Induction of apoptosis in human HepG2 cells assessed as upregulation of cleaved caspase 3 protein expression level incubated for 24 hrs by Western blot analysis. In kind it is functional, cell-based. In outline:
as §2

Assay [14] concerns PLC-PRF-5. Description: Induction of cell cycle arrest in human PLC/PRF/5 cells assessed as accumulation at G1 phase at 0.25 uM incubated for 24 hrs by PI staining based flow cytometric analysis (reference value: 34.78%). Format: functional.
Assay [15] concerns HepG2. Description: Induction of apoptosis in human HepG2 cells assessed as early apoptotic cells at 0.5 uM incubated for 24 hrs by annexin V staining based cell counting method (reference value: 3.60%). Format: functional.
Assay [16] has as its system PLC-PRF-5. The experiment in a line: Induction of apoptosis in human PLC/PRF/5 cells assessed as live cells at 0.25 uM incubated for 24 hrs by annexin V staining based cell counting method (reference value: 88.95%). In kind it is functional.
Assay [17] relates to HepG2. Description: Induction of apoptosis in human HepG2 cells assessed as early apoptotic cells at 0.25 uM incubated for 24 hrs by annexin V staining based cell counting method (reference value: 3.60%). Format: functional.
Assay [18] relates to HepG2. Description: Induction of apoptosis in human HepG2 cells assessed as change in p53 protein expression level at 0.25 to 1.25 uM incubated for 24 hrs by Western blot analysis. Format: functional, cell-based. A digest of the protocol: as §2
In assay [19] the test system is PLC-PRF-5. The experiment in a line: Induction of apoptosis in human PLC/PRF/5 cells assessed as shrunken chromatin at 0.25 to 1 uM incubated for 24 hrs by Hoechst 33258 dye based fluorescence microscopic method. In kind it is functional, cell-based. In outline:
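About 2 × 10^4 cells per well were plated overnight and treated 24 h with 0, 0.25, 0.5 or 1 µM compound. Cells were fixed in 4% paraformaldehyde for 30 min at room temperature, stained with 20 µg/mL Hoechst 33258 for 20 min at 37 °C, and imaged by fluorescence microscopy.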

The subject of assay [20] is HepG2. Description: Induction of cell cycle arrest in human HepG2 cells assessed as accumulation at G1 phase at 1 uM incubated for 24 hrs by PI staining based flow cytometric analysis (reference value: 37.06%). Format: functional.
Assay [21] deals with HepG2. Description: Induction of cell cycle arrest in human HepG2 cells assessed as accumulation at G2 phase at 0.5 uM incubated for 24 hrs by PI staining based flow cytometric analysis (reference value: 25.55%). Format: functional.
Assay [22] has as its system HepG2. The experiment in a line: Induction of apoptosis in human HepG2 cells assessed as upregulation of Bax protein expression level incubated for 24 hrs by Western blot analysis. Format: functional, cell-based. A digest of the protocol: as §2
Assay [23] deals with HepG2. The experiment in a line: Antiproliferative activity against human HepG2 cells incubated for 72 hrs by CCK8 cells. Format: functional, cell-based. Particulars: HepG2, 72 h. In outline:
as §1

Calls of active or inactive are those of the source. The calls are words filed in the database; no cut-off is given here.

The IC50 is the concentration needed to halve the response being measured. Higher therefore signals lower potency. Turning to `C=C1C(=O)[C@]23[C@H](OC(=O)/C=C/c4ccc(OC)cc4)[C@H]1CC[C@H]2[C@@]12CO[C@]3(O)[C@@H](O)[C@@H]1C(C)(C)CC[C@@H]2O`, the Activity in [1] was 38.04%; in assay [2], “Dose-dependent effect”; in [3], 43.49%; in assay [4], 53.4%; in assay [8], “Dose-dependent effect”; in assay [9], 18.84%. The Activity was 16.04% in assay [12]; “Dose-dependent effect” in assay [13]; 37.17% in [14]; 8.95% in assay [15]; 80.53% in [16]; 5.3% in assay [17]. Also, the Activity in assay [20] was 42.33%; in assay [21], 23.84%; in assay [22], “Dose-dependent effect”. The IC50 in [5] came to 0.78 µM; in assay [6], 1.47 µM; in [10], 8.56 µM; in [23], 1.36 µM. Besides, the result in assay [7] and in assay [19] was Active. In addition, the “fold change (FC)” value in assay [11] came to 3. Moreover, the result in assay [18] was inactive.
